We go through 5 compounds from ChEMBL document CHEMBL3758071, “Phomanolides A and B from the Fungus Phoma sp.: Meroterpenoids Derived from a Putative Tropolonic Sesquiterpene via Hetero-Diels-Alder Reactions” (J Nat Prod, 2015).

Holding throughout (type): functional, cell-based
Test [1] relates to U-251. The test is described as follows: Antiproliferative activity against human U251 cells at 20 ug/ml after 48 hrs by MTT assay. On the technique in general: Tetrazolium dyes change colour on reduction, which living cells bring about.
Test [2] has as its system HeLa. The test can be described thus: Antiproliferative activity against human HeLa cells at 20 ug/ml after 48 hrs by MTT assay.
The test system of the next test is H4. The test can be described thus: Antiproliferative activity against human H4 cells at 20 ug/ml after 48 hrs by MTT assay.
The test system of a further test is HCT-116. The test can be described thus: Antiproliferative activity against human HCT116 cells at 20 ug/ml after 48 hrs by MTT assay.
Test [3] relates to SH-SY5Y. The test is described as follows: Antiproliferative activity against human SH-SY5Y cells at 20 ug/ml after 48 hrs by MTT assay.
Another test relates to T-24. The test is described as follows: Antiproliferative activity against human T24 cells at 20 ug/ml after 48 hrs by MTT assay.
In test [4] the test system is A549. The test is described as follows: Antiproliferative activity against human A549 cells at 20 ug/ml after 48 hrs by MTT assay.
Test [5] is described as follows: Antiproliferative activity against human H4 cells after 48 hrs by MTT assay. Particulars: H4, 48 h. The procedure, abridged: (§1)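 H4 and U251 glioma cells were maintained in MEM-EBSS with 10% FBS at 37 °C and 5% CO2. Cells were plated at 10^4 per well and attached overnight. They were treated 4 h with serially diluted compound (DMSO stock 10 mg/mL; vehicle 0.2% DMSO), then given fresh DMEM for 48 h. MTT (0.5 mg/mL) was added for 3 h, DMSO used to solubilise, and A540 read. IC50 reported.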

In test [6] the test system is SH-SY5Y. The test is described as follows: Antiproliferative activity against human SH-SY5Y cells after 48 hrs by MTT assay. The method in brief:
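SH-SY5Y cells were grown in DMEM with 10% FBS at 37 °C and 5% CO2, seeded at 10^4 cells/well and left to attach overnight. Cells were exposed to serial dilutions from a 10 mg/mL DMSO stock (vehicle 0.2% DMSO) for 4 h at 37 °C, then grown 48 h in fresh DMEM. MTT (0.5 mg/mL) was added for 3 h in the dark, formazan dissolved in DMSO, and absorbance read at 540 nm.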

The subject of test [7] is U-251. The test is described as follows: Antiproliferative activity against human U251 cells after 48 hrs by MTT assay. Conditions: U-251, 48 h. The procedure, abridged:
as §1

For test [8], the system named is HeLa. The test can be described thus: Antiproliferative activity against human HeLa cells after 48 hrs by MTT assay. The procedure, abridged: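 HeLa cells were grown in RPMI 1640 with 10% FBS at 37 °C and 5% CO2 and seeded at 10^4 per well overnight. Serial dilutions (DMSO stock 10 mg/mL; vehicle 0.2% DMSO) were applied for 4 h at 37 °C, then the medium was replaced with fresh DMEM for 48 h. MTT (0.5 mg/mL) was added for 3 h in the dark, formazan dissolved in DMSO, and absorbance read at 540 nm. IC50 reported.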

Test [9] in a line: Antiproliferative activity against human T24 cells after 48 hrs by MTT assay. Conditions: T-24, 48 h. The procedure, abridged: (§2)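 A549, T24 and HCT116 cells were grown in McCoy's 5A with 10% FBS at 37 °C and 5% CO2. Cells were seeded at 10^4 per well and attached overnight. They were exposed for 4 h to serial dilutions (DMSO stock 10 mg/mL; vehicle 0.2% DMSO), then grown 48 h in fresh DMEM. MTT (0.5 mg/mL) was added for 3 h, formazan dissolved in DMSO, and A540 read. IC50 reported.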

In test [10] the test system is A549. The test can be described thus: Antiproliferative activity against human A549 cells after 48 hrs by MTT assay. Conditions: A549, 48 h. The method in brief:
as §2

The nature of test [11]: Antiproliferative activity against human HCT116 cells after 48 hrs by MTT assay. Particulars: HCT-116, 48 h. The procedure, abridged:
as §2

One may read the IC50 as the concentration that gives 50% inhibition. A high value points to lower potency.

Active and inactive are the calls of the source. The rule behind the calls is not given here.

With `C/C1=C/CC(C)(C)/C=C/C[C@]2(C)OC3=CC(=O)O[C@]4(C)CC(=O)O[C@]34C[C@H]2C[C@@H]1O`, the outcome in the test with U-251 [1], with HeLa [2], with H4, with HCT-116, in the test with SH-SY5Y [3] and in the test on T-24 was inactive. Besides, in the test on A549 [4], the result was inactive.
As for `Cn1nnc2c(C(N)=O)ncn2c1=O` [TEMOZOLOMIDE], the IC50 (in [5]; with SH-SY5Y [6]; in the test on U-251 [7]) was greater than 100000 nM each time.
`CC1=CC(=O)O[C@@]12C[C@H]1C[C@H](O)[C@@]3(C)Oc4cc(O)cc(C)c4C[C@H]3CC(C)(C)/C=C/C[C@]1(C)O/C2=C\C(=O)O`: the half-inhibitory concentration (IC50) in the test on SH-SY5Y [6] worked out at 81100 nM; with HeLa [8] it was 14300 nM.
In the case of `C/C1=C/CC(C)(C)[C@@H]2O[C@H]2C[C@@]2(C)O[C@@H]2C[C@@H]1O`, the outcome in the test on U-251 [1], with HeLa [2], with H4, in the test on HCT-116, in the test on SH-SY5Y [3] and in the test on T-24 was inactive. The outcome in the test on A549 [4] was inactive.
Turning to `Cc1cc(=O)c(O)cc2c1C[C@H]1CC(C)(C)/C=C/C[C@]3(C)Oc4cc(O)c(=O)cc(C)c4C[C@H]3C[C@H](O)[C@@]1(C)O2`, the half-maximal inhibitory concentration (IC50) in test [5] came out at 130 nM; in the test with SH-SY5Y [6], 80 nM; in the test with HeLa [8], 8.2 nM; in the test on U-251 [7], 100 nM; in test [9], 12.5 nM; with A549 [10], 30.6 nM. Further, in test [11], the IC50 stood at 31.2 nM.
